Bioassay records deposited in PubChem BioAssay by several laboratories.
In the library only some 2.1% were active in any assay of this set; here they are far more common.
MC4R ag barr = human MC4R agonism via beta-arrestin; U2OS MC4R beta-arrestin complementation, luminescence; percent of melanotan II response, DMSO zero; AID 540308; 360,000 compounds, 0.98% hits; P32245; activation, % at 8.9 µM;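 active means activation above a per-plate cutoff, the mean activation of sample wells on that plate plus 3 SD, cut at about 8% in these data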
SMARCA2 activ = activators of SMARCA2 function; 370,000 compounds, 1% hits; activation, % at 9.1 µM; MG213 cells, MMTV-luciferase reporter, dexamethasone, overnight; in the data active means activation above about 7.8%;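 further: 0% = vehicle wells and 100% = reference activator wells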
F508del corr = correctors of CFTR F508del function in bronchial epithelial cells | CFBE cells, YFP halide quenching; stimulated with forskolin plus potentiator P3; % fluorescence drop versus neutral controls | activity (quench increase), % at 7.58 µM | 350,000 compounds, 0.36% hits | AID 720511;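 active means mean added fluorescence quench of at least 8% versus neutral control, with both replicates also reaching 8%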;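 further: cells transiently co-express mutant CFTR-F508del with the halide-sensitive YFP; corrector assay measuring rescue of mutant channel to the surface after 24 h compound exposure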
MC4R antag cAMP = blocks human MC4R cAMP signaling. P32245. MC4R-expressing cells, MTII-stimulated cAMP, LANCE TR-FRET. AID 540295. 360,000 compounds, 0.48% hits. inhibition, % at 6.5 µM;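 active means inhibition above its plate's cutoff, the mean of tested wells on that plate plus 3 SD, cut at about 29% in these data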;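 further: 0% = Melanotan II alone and 100% = Melanotan II plus saturating MCL0020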
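Material: human MC4R-expressing U2OS cells. Probe or stimulus: Melanotan II challenge. Dosing: 6.5 µM single dose. Times: 30-min compound, 1-h challenge, 1-h detection, room temperature. Technique: TR-FRET with Eu-cAMP and labeled anti-cAMP, 671 nm. Replication: singlicate.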
MC4R barr conf = human MC4R beta-arrestin agonism confirmation | shares compounds with MC4R ag barr | U2OS MC4R beta-arrestin recruitment, luminescence; scaled DMSO 0%, Melanotan II 100% | activation, % at 8.9 µM | 2,400 compounds, 31% hits;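 active means mean activation across replicates above the hit cutoff set in the earlier primary screen, cut at about 8% in these data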
MOR DOR agonist = activates mu-delta opioid heterodimer, MC4R agonist counter-screen; shares compounds with MC4R ag barr; U2OS PathHunter beta-arrestin, beta-gal luminescence; percent of deltorphin B response, DMSO zero; activation, % at 9.2 µM; 2,400 compounds, 5.8% hits; AID 602194;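 active means mean activation across replicates exceeds the hit threshold derived in the earlier primary screen, cut at about 18% in these data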;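 further: 100% = deltorphin B at 0.9 µM final and 0% = DMSO alone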
Target sequence (P35372 whole entry, looked up): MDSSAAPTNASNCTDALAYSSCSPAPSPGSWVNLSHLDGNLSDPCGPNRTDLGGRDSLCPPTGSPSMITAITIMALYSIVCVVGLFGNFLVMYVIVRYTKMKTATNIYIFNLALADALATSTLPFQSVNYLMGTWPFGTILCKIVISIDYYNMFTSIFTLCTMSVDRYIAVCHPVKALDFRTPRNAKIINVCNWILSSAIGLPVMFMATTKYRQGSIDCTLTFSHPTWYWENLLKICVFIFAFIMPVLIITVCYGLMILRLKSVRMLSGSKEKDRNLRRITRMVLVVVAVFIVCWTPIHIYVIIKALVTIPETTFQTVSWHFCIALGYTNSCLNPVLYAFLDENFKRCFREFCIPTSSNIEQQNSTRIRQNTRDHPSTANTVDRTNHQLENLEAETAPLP
Target sequence (P41143 whole entry, looked up): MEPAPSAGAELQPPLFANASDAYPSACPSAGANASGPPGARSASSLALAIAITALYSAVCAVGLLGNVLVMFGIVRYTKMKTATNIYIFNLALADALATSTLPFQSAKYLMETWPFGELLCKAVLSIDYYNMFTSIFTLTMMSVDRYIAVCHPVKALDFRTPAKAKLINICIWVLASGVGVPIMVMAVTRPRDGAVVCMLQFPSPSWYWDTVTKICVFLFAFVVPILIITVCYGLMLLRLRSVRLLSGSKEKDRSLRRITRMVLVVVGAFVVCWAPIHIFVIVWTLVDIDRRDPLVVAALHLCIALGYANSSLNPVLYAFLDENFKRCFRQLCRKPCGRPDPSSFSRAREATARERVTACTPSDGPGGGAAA
Active calls of the source: *; · = not tested or not shown; ! = not active in a repeat.

SMILES	MC4R ag barr	SMARCA2 activ	F508del corr	MC4R antag cAMP	MC4R barr conf	MOR DOR agonist
COCCNC(=O)c1ccc(-n2c(SCc3cc(F)ccc3F)nc3ccccc3c2=O)cc1	12*	-1	·	7	8.3*	4
CO[C@@H]1CN(C)C(=O)c2ccc(NC(=O)C3CC3)cc2OC[C@@H](C)N(CCC(F)(F)F)C[C@@H]1C	·	·	0	·	·	·
Cc1ccc(Cl)cc1NC(=O)c1ccccc1OCC(=O)Nc1ccc(Cl)cc1	15*	0	·	23	8.2*	8
COc1ccc(NC(=O)COC(=O)c2c(NC(C)=O)sc(C)c2C)cc1	31*	2	-5	-2	18*	3
COc1ccc(C(=O)Nc2nnc(Cc3ccccc3)s2)c(OC)c1	15*	0	3	-10	-1	7
N/C(=N\N=C\c1ccc2c(c1)OCO2)c1nonc1N	-2	2	-2	5	·	·
Fc1ccccc1COc1ccc(-c2nnn(Cc3ccccc3F)n2)cc1	-1	3	-4	-3	·	·
CCN1CCN(Cc2ccc(NC(=O)c3cc(NC(=O)c4cc5cccc(OC)c5o4)cc(OC)c3)cc2C(F)(F)F)CC1	29*!	-11	-1	0	37*	7
CCCNCc1cc(OC)c(OCC(=O)NCCc2ccccc2)cc1Br	-2	-2	·	-9	·	·
Cc1cc(C)c2nc(-c3ccccn3)cc(C(=O)NCc3ccc(S(N)(=O)=O)cc3)c2c1	9.7*	0	0	2	0	5
CC(=O)c1ccc2noc(-c3cccc(F)c3)c2c1	-1	0	-1	11	·	·
Cc1ccc(C(=O)Nc2nc(C(N)Cc3ccc(C(F)(F)F)cc3)cs2)cc1 (configuration not stated)	11*	-1	0	8	24*	11
COc1ccc(-c2cc(C(=O)Nc3ccccc3SC)no2)cc1OC	39*	1	·	-5	3	13
COc1ccc2ccc(O)c(CN(C)CC(=O)Nc3ccccc3C(F)(F)F)c2c1	13*	-2	-2	14	7	10
Cc1ccc(S(=O)(=O)NC[C@H]2CC[C@H]3[C@H](CN3Cc3cc(F)ccc3F)O2)cc1	·	·	2	·	·	·
COc1ccc(CNC(=O)Nc2nc(C(N)Cc3ccc(Cl)cc3)cs2)cc1 (configuration not stated)	5	-7	6	-6	·	·
COc1cc(-c2nnc3sc(Cc4ccc(Cl)cc4)nn23)cc(OC)c1OC	14*	3	-6	-66	11*	3
COCC#Cc1ccc2c(c1)O[C@@H](CN(C)C(=O)Nc1ccccc1F)[C@H](C)CN([C@@H](C)CO)S2(=O)=O	·	·	3	·	·	·
C[C@@H]1CN([C@@H](C)CO)C(=O)c2cc(NC(=O)Cc3ccccc3)ccc2O[C@@H]1CN(C)S(=O)(=O)c1ccc(F)cc1	·	·	0	·	·	·
COc1ccc(NC(=O)c2cc(-c3ccco3)on2)c(OC)c1	10*	-1	2	11	1	8
S=C1NC[C@H](Cc2ccccc2)N1CCCCC1CCCCC1	-3	0	2	-1	·	·
O=C(Cc1ccccn1)N[C@H]1CC[C@H](CCn2cc(-c3cccnc3)nn2)O[C@H]1CO	·	·	-1	·	·	·
CN1C(=O)[C@H]2[C@@H](c3ccc(C(F)(F)F)cc3)N[C@]3(CCCN(Cc4ccc(Cl)cc4)C3=O)[C@H]2C1=O	9.7*	-2	0	16	-3	2
COc1ccc(-c2csc(NC(=O)c3ccccc3NS(=O)(=O)c3ccc(F)c(F)c3)n2)cc1	15*	-11	-6	19	4	3
C[C@@H]1CCCCO[C@@H](CN(C)C)[C@H](C)CN([C@H](C)CO)C(=O)c2cc(NC(=O)Nc3cccc4ccccc34)ccc2O1	·	·	-4	·	·	·
O=C(/C=C/c1ccc(OCCCF)cc1)NCc1ccc(Cl)cc1	15*	0	·	-1	2	4
CCOc1cc(C(=S)N2CCOCC2)ccc1OC(=O)/C=C/c1ccc(OC)c(OC)c1	11*	-4	·	6	0	2
C[C@H](CO)N1C[C@H](C)[C@@H](CN(C)Cc2ccc(-c3ccccc3)cc2)OCc2ccccc2-c2c(n(C)c3ccccc23)C1=O	·	·	2	·	·	·
